Assay results: ChEMBL document CHEMBL4350954, “Identification of Thienopyrimidine Scaffold as an Inhibitor of the ABC Transport Protein ABCC1 (MRP1) and Related Transporters Using a Combined Virtual Screening Approach” (J Med Chem, 2019)

Columns and labels:
[1] = Growth inhibition of human A2780/ADR cells incubated for 72 hrs by MTT assay; assay type: cell-based
Method in brief: (§1)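 MTT-based cytotoxicity assay giving GI50 of the compound alone in each listed parental, selected or transfected cell line.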

ABCB1 (P-gp) = test: Therapeutic index, ratio of GI50 for human A2780/ADR cells to IC50 for ABCB1 in human A2780/ADR cells; assay type: toxicity, cell-based; details: read-out: TI
Method in brief: (§2)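 Therapeutic ratio = GI50 from the MTT cytotoxicity assay / IC50 from the inhibition assay in the same cell line. The cell lines were H69AR (calcein AM, ABCC1), A2780/ADR (calcein AM, ABCB1) and MDCK II BCRP (pheophorbide A, ABCG2).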

[2] = Growth inhibition of MDCK2 cells co-expressing MDR1 (unknown origin) incubated for 72 hrs by MTT assay; assay type: ADME, cell-based, Canis lupus familiaris, MDCK-II; details: dog; method in brief: as §1
[3] = Growth inhibition of human MCF7/MX cells incubated for 72 hrs by MTT assay; method in brief: as §1
[4] = molecular target: T1, Broad substrate specificity ATP-binding cassette transporter ABCG2 (Homo sapiens, UniProt Q9UNQ0); test: (§3) Reversal of ABCG2 (unknown origin)-mediated multidrug resistance in MDCK2 cells co-expressing BCRP (unknown origin) assessed as resistance factor by measuring [GI50(resistant cell line without or with compound)/ GI50(sensitive cell line)] at 1 uM incubated for 72 hrs by MTT assay (reference value: 27); assay type: cell-based
T1 sequence (Q9UNQ0 whole entry): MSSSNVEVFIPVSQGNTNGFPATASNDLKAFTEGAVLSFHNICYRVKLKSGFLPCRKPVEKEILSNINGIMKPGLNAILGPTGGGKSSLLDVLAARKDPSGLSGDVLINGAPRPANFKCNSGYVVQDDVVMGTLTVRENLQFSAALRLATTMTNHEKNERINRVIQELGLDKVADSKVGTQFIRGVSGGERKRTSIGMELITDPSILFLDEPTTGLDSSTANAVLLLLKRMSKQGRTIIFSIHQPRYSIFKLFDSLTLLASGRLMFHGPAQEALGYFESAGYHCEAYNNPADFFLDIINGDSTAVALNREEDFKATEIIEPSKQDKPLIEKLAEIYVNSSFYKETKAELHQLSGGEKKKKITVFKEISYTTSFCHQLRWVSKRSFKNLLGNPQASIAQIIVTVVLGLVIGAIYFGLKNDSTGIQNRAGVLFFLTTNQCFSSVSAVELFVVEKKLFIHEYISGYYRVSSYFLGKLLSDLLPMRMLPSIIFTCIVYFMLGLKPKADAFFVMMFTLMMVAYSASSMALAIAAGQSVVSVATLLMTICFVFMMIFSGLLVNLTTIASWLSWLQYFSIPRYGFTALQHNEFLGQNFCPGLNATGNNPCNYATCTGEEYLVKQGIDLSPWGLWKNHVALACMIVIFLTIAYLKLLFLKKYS

[5] = molecular target: T1, Broad substrate specificity ATP-binding cassette transporter ABCG2; test: Inhibition of ABCG2 (unknown origin) expressed in MDCK2 cells co-expressing BCRP (unknown origin) assessed as effect on pheophorbide A accumulation pre-incubated for 20 mins followed by pheophorbide A addition and measured after 120 mins by flow cytometric analysis; assay type: cell-based
Method in brief: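 Pheophorbide A accumulation assay in ABCG2-transfected MDCK II BCRP cells. Ko143 at 10 µM set 100% and no compound set 0%. Screening was at 10 µM; compounds reaching >20% (+SEM) got IC50 curves constrained to the Ko143 maximum at 10 µM. Values are reported as mean ± SEM.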

[6] = molecular target: T1, Broad substrate specificity ATP-binding cassette transporter ABCG2; test: Reversal of ABCG2-mediated multidrug resistance in human MCF-7/MX cells assessed as resistance factor by measuring [GI50(resistant cell line without or with compound)/ GI50(sensitive cell line)] incubated for 72 hrs by MTT assay (reference value: 789)
[7] = molecular target: T2, ATP-dependent translocase ABCB1 (Homo sapiens, UniProt P08183); test: Reversal of ABCB1-mediated multidrug resistance in human A2780/ADR cells assessed as resistance factor by measuring [GI50(resistant cell line without or with compound)/ GI50(sensitive cell line)] at 0.5 uM incubated for 72 hrs by MTT assay (reference value: 49); assay type: cell-based
Method in brief: (§4)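 MDR reversal assay with daunorubicin at 10 nM–10 µM, alone or with test compound at 0.5, 1, 5 or 10 µM. Resistant cells were ABCB1-overexpressing A2780/ADR or MDCK II MDR1, with sensitive A2780 or MDCK II cells as comparators. Resistance factor = resistant GI50 / sensitive GI50. EC50 was derived from resistance factors versus modulator concentration. Values are from ≥3 experiments in duplicate ± SEM.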

[8] = Growth inhibition of MDCK2 cells co-expressing BCRP (unknown origin) after 72 hrs by MTT assay; assay type: ADME, cell-based, Canis lupus familiaris, MDCK-II; details: dog; method in brief: as §1
[9] = molecular target: T3, Multidrug resistance-associated protein 1 (Homo sapiens, UniProt P33527); test: as §3, with “ABCC1” for “ABCG2”, “MRP1” for “BCRP”, “7)” for “27)”; assay type: cell-based
[10] = molecular target: T3, Multidrug resistance-associated protein 1; test: Reversal of ABCC1-mediated multidrug resistance in human H69AR cells assessed as resistance factor by measuring [GI50(resistant cell line without or with compound)/ GI50(sensitive cell line)] at 10 uM incubated for 72 hrs by MTT assay (reference value: 8.2); assay type: cell-based
[11] = molecular target: T2, ATP-dependent translocase ABCB1; test: as §3, with “ABCB1” for “ABCG2”, “MDR1” for “BCRP”, “17)” for “27)”; assay type: cell-based; method in brief: as §4
[12] = Growth inhibition of MDCK2 cells co-expressing MRP1 (unknown origin) incubated for 72 hrs by MTT assay; assay type: cell-based, Canis lupus familiaris, MDCK-II; details: dog; method in brief: as §1
[13] = molecular target: T1, Broad substrate specificity ATP-binding cassette transporter ABCG2; test: as §3, with “5” for “1”; assay type: cell-based
ABCG2 (BCRP) = test: Therapeutic index, ratio of GI50 for MDCK2 cells co-expressing BCRP (unknown origin) to IC50 for ABCG2 (unknown origin) expressed in MDCK2 cells co-expressing BCRP (unknown origin); assay type: toxicity, cell-based; details: dog, read-out: TI; method in brief: as §2
[14] = molecular target: T3, Multidrug resistance-associated protein 1; test: Reversal of ABCC1-mediated multidrug resistance in human H69AR cells assessed as resistance factor by measuring [GI50(resistant cell line without or with compound)/ GI50(sensitive cell line)] at 5 uM incubated for 72 hrs by MTT assay (reference value: 8.2); assay type: cell-based
[15] = Growth inhibition of human H69AR cells incubated for 72 hrs by MTT assay; method in brief: as §1
[16] = molecular target: T2, ATP-dependent translocase ABCB1; test: Reversal of ABCB1-mediated multidrug resistance in human A2780/ADR cells assessed as resistance factor by measuring [GI50(resistant cell line without or with compound)/ GI50(sensitive cell line)] at 10 uM incubated for 72 hrs by MTT assay (reference value: 49); assay type: cell-based; method in brief: as §4
[17] = Growth inhibition of human A2780 cells incubated for 72 hrs by MTT assay; assay type: cell-based; method in brief: as §1
[18] = molecular target: T3, Multidrug resistance-associated protein 1; test: as §3, with “ABCC1” for “ABCG2”, “MRP1” for “BCRP”, “10” for “1”, “7)” for “27)”; assay type: cell-based
[19] = molecular target: T1, Broad substrate specificity ATP-binding cassette transporter ABCG2; test: as §3, with “0.5” for “1”; assay type: cell-based

T3 sequence (P33527 whole entry): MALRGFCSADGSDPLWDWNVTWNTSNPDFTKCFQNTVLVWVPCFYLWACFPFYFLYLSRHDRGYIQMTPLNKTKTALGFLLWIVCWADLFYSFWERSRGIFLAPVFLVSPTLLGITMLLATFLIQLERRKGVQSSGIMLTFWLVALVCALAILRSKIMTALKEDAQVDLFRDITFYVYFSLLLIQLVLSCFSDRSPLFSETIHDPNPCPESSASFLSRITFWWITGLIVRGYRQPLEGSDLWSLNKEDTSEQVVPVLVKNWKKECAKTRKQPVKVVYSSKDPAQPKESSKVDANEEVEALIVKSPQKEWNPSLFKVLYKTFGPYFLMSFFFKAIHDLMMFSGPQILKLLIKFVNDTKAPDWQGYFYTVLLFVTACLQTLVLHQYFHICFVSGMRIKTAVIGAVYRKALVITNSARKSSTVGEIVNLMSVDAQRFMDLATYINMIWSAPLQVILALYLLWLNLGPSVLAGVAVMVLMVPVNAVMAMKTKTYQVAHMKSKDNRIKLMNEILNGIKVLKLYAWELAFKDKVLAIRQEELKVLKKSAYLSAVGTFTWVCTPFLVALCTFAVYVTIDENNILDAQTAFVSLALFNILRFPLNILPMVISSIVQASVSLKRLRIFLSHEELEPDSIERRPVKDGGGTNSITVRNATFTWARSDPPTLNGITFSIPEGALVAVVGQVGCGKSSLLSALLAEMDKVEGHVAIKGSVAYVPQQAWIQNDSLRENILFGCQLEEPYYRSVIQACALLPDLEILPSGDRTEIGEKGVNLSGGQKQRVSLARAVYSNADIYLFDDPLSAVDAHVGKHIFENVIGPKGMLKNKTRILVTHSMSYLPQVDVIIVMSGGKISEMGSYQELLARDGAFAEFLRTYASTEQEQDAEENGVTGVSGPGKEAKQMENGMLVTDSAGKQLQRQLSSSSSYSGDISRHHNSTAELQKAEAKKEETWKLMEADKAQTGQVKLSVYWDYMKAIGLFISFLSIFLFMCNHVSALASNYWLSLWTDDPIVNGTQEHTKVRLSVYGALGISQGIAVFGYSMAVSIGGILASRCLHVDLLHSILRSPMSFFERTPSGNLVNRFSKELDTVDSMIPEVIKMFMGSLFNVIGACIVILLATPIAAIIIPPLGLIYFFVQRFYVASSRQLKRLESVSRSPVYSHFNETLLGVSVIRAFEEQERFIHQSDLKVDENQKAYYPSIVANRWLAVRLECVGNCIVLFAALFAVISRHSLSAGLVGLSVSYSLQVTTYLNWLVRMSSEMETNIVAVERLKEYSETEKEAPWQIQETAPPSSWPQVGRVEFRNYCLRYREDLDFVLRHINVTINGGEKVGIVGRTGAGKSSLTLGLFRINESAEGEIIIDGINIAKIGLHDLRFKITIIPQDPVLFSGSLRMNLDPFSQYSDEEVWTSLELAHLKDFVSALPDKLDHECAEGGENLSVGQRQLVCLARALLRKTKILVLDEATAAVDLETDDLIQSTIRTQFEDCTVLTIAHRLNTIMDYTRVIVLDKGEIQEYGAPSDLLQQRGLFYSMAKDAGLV
T2 sequence (P08183 whole entry): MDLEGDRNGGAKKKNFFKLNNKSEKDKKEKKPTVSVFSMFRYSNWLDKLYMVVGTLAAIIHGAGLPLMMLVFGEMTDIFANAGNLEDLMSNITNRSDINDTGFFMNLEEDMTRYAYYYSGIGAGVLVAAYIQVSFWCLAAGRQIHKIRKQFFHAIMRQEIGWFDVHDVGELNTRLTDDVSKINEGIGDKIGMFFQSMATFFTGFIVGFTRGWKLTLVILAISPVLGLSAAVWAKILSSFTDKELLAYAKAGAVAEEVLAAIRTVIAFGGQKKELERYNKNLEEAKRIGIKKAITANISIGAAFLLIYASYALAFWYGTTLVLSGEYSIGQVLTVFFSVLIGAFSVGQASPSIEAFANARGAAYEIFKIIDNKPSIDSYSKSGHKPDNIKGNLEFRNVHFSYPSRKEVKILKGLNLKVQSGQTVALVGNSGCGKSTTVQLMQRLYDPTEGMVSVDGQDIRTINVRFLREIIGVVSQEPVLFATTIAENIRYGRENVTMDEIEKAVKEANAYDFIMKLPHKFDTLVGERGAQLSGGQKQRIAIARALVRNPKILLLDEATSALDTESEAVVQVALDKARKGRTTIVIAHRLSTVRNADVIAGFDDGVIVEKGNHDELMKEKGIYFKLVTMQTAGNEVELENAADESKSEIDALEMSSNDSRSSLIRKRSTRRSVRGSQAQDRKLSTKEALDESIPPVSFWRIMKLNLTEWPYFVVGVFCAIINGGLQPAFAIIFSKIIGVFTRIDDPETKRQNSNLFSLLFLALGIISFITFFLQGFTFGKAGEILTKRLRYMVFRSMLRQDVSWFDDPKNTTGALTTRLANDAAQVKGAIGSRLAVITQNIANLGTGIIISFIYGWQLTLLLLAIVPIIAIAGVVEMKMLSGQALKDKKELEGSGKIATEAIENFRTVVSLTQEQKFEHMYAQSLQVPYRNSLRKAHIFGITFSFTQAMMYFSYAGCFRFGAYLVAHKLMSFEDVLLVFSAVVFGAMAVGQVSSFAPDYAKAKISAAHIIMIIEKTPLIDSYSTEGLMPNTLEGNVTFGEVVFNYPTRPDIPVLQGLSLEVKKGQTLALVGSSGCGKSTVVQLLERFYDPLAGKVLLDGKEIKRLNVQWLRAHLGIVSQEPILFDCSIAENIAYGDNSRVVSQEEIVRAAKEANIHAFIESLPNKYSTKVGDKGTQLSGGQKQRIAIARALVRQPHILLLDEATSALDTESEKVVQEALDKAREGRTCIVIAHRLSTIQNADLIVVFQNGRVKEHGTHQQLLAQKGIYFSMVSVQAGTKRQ

RatioGI50 [4]: 17
IC50 [5]: 2.38 µM
RatioGI50 [6]: 53
RatioGI50 [7]: 32
RatioGI50 [9]: 3.4
RatioGI50 [10]: 3
RatioGI50 [11]: 4.3
RatioGI50 [13]: 4.5
RatioGI50 [14]: 3.8
RatioGI50 [16]: 4.1
RatioGI50 [18]: 1.4
RatioGI50 [19]: 21
Compound: CC1CCc2c(sc3nc(-c4cccnc4)nc(N4CCN(C(C(N)=O)c5ccccc5)CC4)c23)C1 (stereo unspecified)
GI50 at 72 h [1]: 25.8 µM
selectivity ratio (ABCB1 (P-gp)): 14.9
GI50 at 72 h [2]: 25 µM
GI50 at 72 h [3]: 47 µM
GI50 at 72 h [8]: 16.4 µM
GI50 at 72 h [12]: 42.4 µM
selectivity ratio (ABCG2 (BCRP)): 6.9
GI50 at 72 h [15]: 56.9 µM
GI50 at 72 h [17]: 24.6 µM
